Source: ChEMBL document CHEMBL3352023, “C-terminal residue optimization and fragment merging: discovery of a potent Peptide-hybrid inhibitor of dengue protease” (ACS Med Chem Lett, 2014)

Tests used:
[1] = target: Genome polyprotein (dengue virus type 2) (UniProt P12823); test: Inhibition of Dengue virus serotype 2 NS2B-NS3 protease at 50 uM by homogeneous fluorimetric assay
[2] = target: Genome polyprotein (dengue virus type 2) (UniProt P12823); test: Competitive inhibition of Dengue virus serotype 2 NS2B-NS3 protease by aprotinin competition fluorescence assay
Method in brief: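 Active-site binding checked by aprotinin competition: fluorescence decrease followed with increasing inhibitor concentration, then aprotinin added to test recovery of fluorescence.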

[3] = target: Genome polyprotein (West Nile virus) (UniProt P06935); test: Inhibition of West Nile virus […] NS2B-NS3 protease at 50 uM by homogeneous fluorimetric assay
Genome polyprotein (West Nile virus), sequence (P06935 whole entry): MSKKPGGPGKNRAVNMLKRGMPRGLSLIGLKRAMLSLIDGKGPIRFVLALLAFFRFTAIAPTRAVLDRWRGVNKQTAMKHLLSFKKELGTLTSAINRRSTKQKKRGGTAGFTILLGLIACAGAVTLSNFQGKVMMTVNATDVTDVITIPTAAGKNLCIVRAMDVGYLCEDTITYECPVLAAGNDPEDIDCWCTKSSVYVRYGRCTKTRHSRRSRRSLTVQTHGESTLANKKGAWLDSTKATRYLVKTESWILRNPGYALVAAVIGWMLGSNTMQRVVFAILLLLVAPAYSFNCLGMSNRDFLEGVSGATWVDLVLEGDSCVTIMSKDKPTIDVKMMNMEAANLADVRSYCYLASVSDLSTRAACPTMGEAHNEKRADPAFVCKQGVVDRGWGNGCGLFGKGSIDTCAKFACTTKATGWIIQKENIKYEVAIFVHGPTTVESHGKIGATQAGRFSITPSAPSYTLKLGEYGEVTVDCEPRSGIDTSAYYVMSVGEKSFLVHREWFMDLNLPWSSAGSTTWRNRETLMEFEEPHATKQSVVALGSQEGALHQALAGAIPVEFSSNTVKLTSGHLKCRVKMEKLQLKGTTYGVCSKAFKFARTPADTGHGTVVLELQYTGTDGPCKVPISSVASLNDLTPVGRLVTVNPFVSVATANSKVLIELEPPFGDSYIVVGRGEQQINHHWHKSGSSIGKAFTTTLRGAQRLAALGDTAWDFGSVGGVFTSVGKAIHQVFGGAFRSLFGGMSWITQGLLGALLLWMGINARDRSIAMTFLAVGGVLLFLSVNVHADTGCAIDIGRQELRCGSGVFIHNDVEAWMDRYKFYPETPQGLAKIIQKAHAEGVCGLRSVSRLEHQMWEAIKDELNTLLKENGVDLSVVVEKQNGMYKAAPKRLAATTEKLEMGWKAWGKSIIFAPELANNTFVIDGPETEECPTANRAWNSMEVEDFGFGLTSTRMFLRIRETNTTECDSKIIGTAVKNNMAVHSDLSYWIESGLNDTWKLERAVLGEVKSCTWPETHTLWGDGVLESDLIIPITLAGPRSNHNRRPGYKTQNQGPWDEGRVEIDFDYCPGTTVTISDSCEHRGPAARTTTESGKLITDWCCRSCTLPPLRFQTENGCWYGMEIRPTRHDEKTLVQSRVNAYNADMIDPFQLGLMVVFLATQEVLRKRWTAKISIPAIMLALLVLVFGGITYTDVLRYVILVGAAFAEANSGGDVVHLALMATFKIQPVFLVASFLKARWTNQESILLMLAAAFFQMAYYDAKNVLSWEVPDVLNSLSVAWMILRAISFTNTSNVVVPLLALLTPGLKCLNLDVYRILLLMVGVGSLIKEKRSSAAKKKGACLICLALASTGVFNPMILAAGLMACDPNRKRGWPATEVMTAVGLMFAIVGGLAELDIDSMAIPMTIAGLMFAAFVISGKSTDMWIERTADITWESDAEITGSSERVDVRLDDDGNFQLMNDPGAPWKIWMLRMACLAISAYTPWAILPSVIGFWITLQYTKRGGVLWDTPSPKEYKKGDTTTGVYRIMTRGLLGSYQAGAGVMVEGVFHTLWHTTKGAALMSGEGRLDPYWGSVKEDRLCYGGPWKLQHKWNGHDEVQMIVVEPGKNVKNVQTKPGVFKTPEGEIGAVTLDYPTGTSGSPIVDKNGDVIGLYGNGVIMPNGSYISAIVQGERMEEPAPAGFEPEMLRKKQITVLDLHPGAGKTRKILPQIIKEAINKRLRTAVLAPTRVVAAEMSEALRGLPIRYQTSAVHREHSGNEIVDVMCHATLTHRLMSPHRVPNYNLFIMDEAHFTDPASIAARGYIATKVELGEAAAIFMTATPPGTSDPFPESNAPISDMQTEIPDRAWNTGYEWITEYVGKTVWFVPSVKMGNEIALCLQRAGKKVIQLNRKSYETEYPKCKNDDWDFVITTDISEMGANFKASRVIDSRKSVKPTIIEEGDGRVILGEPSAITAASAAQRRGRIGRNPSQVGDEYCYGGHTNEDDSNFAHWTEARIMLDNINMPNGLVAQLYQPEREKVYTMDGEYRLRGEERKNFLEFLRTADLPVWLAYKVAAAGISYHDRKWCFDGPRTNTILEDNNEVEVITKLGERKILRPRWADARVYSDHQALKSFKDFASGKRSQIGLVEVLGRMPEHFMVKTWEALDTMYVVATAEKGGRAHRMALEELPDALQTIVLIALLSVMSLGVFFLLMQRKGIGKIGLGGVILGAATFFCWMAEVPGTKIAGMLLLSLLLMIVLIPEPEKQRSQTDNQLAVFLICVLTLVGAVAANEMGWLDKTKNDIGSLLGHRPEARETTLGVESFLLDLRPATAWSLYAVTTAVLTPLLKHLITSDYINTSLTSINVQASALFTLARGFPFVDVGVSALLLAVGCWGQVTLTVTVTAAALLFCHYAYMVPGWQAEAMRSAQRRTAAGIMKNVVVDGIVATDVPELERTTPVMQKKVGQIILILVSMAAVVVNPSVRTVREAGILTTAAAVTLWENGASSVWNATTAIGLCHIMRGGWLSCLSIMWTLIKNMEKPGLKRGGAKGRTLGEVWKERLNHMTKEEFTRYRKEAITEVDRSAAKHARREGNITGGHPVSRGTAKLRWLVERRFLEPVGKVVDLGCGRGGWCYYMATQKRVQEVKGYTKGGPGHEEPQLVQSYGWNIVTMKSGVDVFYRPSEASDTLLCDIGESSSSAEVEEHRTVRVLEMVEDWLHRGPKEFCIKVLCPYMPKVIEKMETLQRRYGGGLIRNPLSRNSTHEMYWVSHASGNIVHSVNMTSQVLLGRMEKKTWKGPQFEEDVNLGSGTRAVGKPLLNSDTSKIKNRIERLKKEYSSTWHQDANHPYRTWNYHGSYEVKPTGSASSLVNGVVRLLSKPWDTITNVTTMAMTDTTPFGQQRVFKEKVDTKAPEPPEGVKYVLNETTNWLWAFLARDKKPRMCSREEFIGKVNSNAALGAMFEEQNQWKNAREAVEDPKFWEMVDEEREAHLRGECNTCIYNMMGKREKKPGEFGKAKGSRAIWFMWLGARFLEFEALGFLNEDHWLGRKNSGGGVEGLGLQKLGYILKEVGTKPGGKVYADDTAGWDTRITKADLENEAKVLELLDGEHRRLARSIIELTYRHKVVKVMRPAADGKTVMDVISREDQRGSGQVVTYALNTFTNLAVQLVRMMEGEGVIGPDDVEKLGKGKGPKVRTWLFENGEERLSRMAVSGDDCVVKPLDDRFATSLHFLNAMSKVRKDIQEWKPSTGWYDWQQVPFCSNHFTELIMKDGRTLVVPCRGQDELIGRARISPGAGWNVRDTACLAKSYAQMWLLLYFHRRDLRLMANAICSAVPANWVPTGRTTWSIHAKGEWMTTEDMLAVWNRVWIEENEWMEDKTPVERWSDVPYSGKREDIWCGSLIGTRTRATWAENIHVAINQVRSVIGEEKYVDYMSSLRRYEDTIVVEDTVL
Method in brief: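 WNV NS2B-NS3 protease percent inhibition, homogeneous fluorimetric assay: enzyme 150 nM, inhibitor 50 μM, substrate 50 μM (Km = 212 μM); triplicate, SD below 10%.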

[4] = target: Prothrombin (Homo sapiens) (UniProt P00734); test: Inhibition of thrombin (unknown origin) at 25 uM by homogeneous fluorimetric assay
[5] = target: Genome polyprotein (dengue virus type 2, UniProt P12823); test: Inhibition of Dengue virus serotype 2 NS2B-NS3 protease by homogeneous fluorimetric assay

N=C(N)NCCC[C@H](NC(=O)c1ccc(/C=C2\SC(=O)N(C3CCCC3)C2=O)cc1)C(=O)N[C@@H](CCCCN)C(=O)N[C@H](C(N)=O)c1ccccc1
inhibition [1]: 99.6%
inhibition [2]: Dose-dependent effect
inhibition [3]: 98.4%
inhibition [4]: 9.2%
IC50 [5]: 600 nM
